# Key:
# Assay type in all cases: functional
# BT-549 = test: Growth inhibition of human BT-549 cells assessed as cell growth at 100 uM incubated for 48 hrs by sulforhodamine B assay relative to control; settings: read-out: Activity
# MDA-MB-468 = test: Growth inhibition of human MDA-MB-468 cells assessed as cell growth at 1 uM incubated for 48 hrs by sulforhodamine B assay relative to control; settings: read-out: Activity
# MDA-MB-435 [1] = test: Growth inhibition of human MDA-MB-435 cells assessed as cell growth at 1 uM incubated for 48 hrs by sulforhodamine B assay relative to control; settings: read-out: Activity
# NCI-H226 = test: Growth inhibition of human NCI-H226 cells assessed as cell growth at 0.01 uM incubated for 48 hrs by sulforhodamine B assay relative to control; settings: read-out: Activity
# TK-10 = test: Growth inhibition of human TK-10 cells assessed as cell growth at 0.1 uM incubated for 48 hrs by sulforhodamine B assay relative to control; settings: read-out: Activity
# SR = test: Growth inhibition of human SR cells incubated for 48 hrs by sulforhodamine B assay
# Outline: (§1)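 NCI DTP 60-line human tumour panel. Dose-response curves were run only for ligands active in the initial 10 µM screen. GI50 (concentration giving 50% of maximal inhibition of proliferation) and TGI (concentration giving total growth inhibition) were derived from these curves.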
# RXF 393 = test: Growth inhibition of human RXF 393 cells assessed as cell growth at 100 uM incubated for 48 hrs by sulforhodamine B assay relative to control; settings: read-out: Activity
# IGROV-1 = test: Growth inhibition of human IGROV-1 cells assessed as cell growth at 0.01 uM incubated for 48 hrs by sulforhodamine B assay relative to control; settings: read-out: Activity
# KM12 = test: Growth inhibition of human KM12 cells assessed as cell growth at 0.01 uM incubated for 48 hrs by sulforhodamine B assay relative to control; settings: read-out: Activity
# SN12C [2] = test: Growth inhibition of human SN12C cells assessed as cell growth at 0.01 uM incubated for 48 hrs by sulforhodamine B assay relative to control; settings: read-out: Activity
# OVCAR-3 = test: Growth inhibition of human OVCAR-3 cells incubated for 48 hrs by sulforhodamine B assay; settings: for CC50: read-out: LC50 (the source's name); outline: as §1
# SF-268 [3] = test: Growth inhibition of human SF-268 cells assessed as cell growth at 0.01 uM incubated for 48 hrs by sulforhodamine B assay relative to control; settings: read-out: Activity
# SN12C [4] = test: Growth inhibition of human SN12C cells assessed as cell growth at 0.1 uM incubated for 48 hrs by sulforhodamine B assay relative to control; settings: read-out: Activity
# UO-31 [5] = test: Growth inhibition of human UO-31 cells assessed as cell growth at 1 uM incubated for 48 hrs by sulforhodamine B assay relative to control; settings: read-out: Activity
# SNB-75 [6] = test: Growth inhibition of human SNB-75 cells incubated for 48 hrs by sulforhodamine B assay; outline: as §1
# NCI-H522 [7] = test: Growth inhibition of human NCI-H522 cells incubated for 48 hrs by sulforhodamine B assay
# Outline: (§2)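 NCI60 panel at the NCI Developmental Therapeutics Program. Only compounds active in the 10 µM screen went to dose-response testing. GI50, the concentration giving 50% of maximal inhibition of proliferation, and TGI, the concentration giving total growth inhibition, were derived from the dose-response curves.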
# MDA-MB-435 [8] = test: Growth inhibition of human MDA-MB-435 cells assessed as cell growth at 0.1 uM incubated for 48 hrs by sulforhodamine B assay relative to control; settings: read-out: Activity
# NCI/ADR-RES = test: Growth inhibition of human NCI/ADR-RES cells assessed as cell growth at 100 uM incubated for 48 hrs by sulforhodamine B assay relative to control; settings: read-out: Activity
# HCT-116 = test: Growth inhibition of human HCT-116 cells incubated for 48 hrs by sulforhodamine B assay; outline: as §2
# HCT-15 = test: Growth inhibition of human HCT-15 cells assessed as cell growth at 1 uM incubated for 48 hrs by sulforhodamine B assay relative to control; settings: read-out: Activity
# 786-0 = test: Growth inhibition of human 786-0 cells assessed as cell growth at 0.1 uM incubated for 48 hrs by sulforhodamine B assay relative to control; settings: read-out: Activity
# Outline: (§3)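 NCI Developmental Therapeutics Program NCI60 panel. Compounds that were active in the 10 µM one-dose screen went on to dose–response testing. Growth at each concentration is expressed relative to untreated control (100%). GI50 (concentration giving 50% of maximal inhibition of proliferation) and TGI (concentration giving total growth inhibition) were derived from the curves.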
# SF-268 [9] = test: Growth inhibition of human SF-268 cells assessed as cell growth at 0.1 uM incubated for 48 hrs by sulforhodamine B assay relative to control; settings: read-out: Activity
# SF-539 = test: Growth inhibition of human SF-539 cells assessed as cell growth at 1 uM incubated for 48 hrs by sulforhodamine B assay relative to control; settings: read-out: Activity
# COLO 205 = test: Growth inhibition of human COLO 205 cells assessed as cell growth at 100 uM incubated for 48 hrs by sulforhodamine B assay relative to control; settings: read-out: Activity; outline: as §3
# NCI-H522 [10] = test: Growth inhibition of human NCI-H522 cells assessed as cell growth at 1 uM incubated for 48 hrs by sulforhodamine B assay relative to control; settings: read-out: Activity
# HOP-62 = test: Growth inhibition of human HOP-62 cells assessed as cell growth at 1 uM incubated for 48 hrs by sulforhodamine B assay relative to control; settings: read-out: Activity
# SNB-75 [11] = test: Growth inhibition of human SNB-75 cells assessed as cell growth at 100 uM incubated for 48 hrs by sulforhodamine B assay relative to control; settings: read-out: Activity
# K562 = test: Growth inhibition of human K562 cells incubated for 48 hrs by sulforhodamine B assay; outline: as §2
# UO-31 [12] = test: Growth inhibition of human UO-31 cells assessed as cell growth at 0.01 uM incubated for 48 hrs by sulforhodamine B assay relative to control; settings: read-out: Activity
# RPMI-8226 = test: Growth inhibition of human RPMI-8226 cells assessed as cell growth at 1 uM incubated for 48 hrs by sulforhodamine B assay relative to control; settings: read-out: Activity
# SW-620 = test: Growth inhibition of human SW-620 cells incubated for 48 hrs by sulforhodamine B assay; outline: as §1
# SK-MEL-5 = test: Growth inhibition of human SK-MEL-5 cells assessed as cell growth at 0.1 uM incubated for 48 hrs by sulforhodamine B assay relative to control; settings: read-out: Activity
# U-251 = test: Growth inhibition of human U-251 cells assessed as cell growth at 0.1 uM incubated for 48 hrs by sulforhodamine B assay relative to control; settings: read-out: Activity
compound,measurement,setting,value
CCc1ccccc1NC(=O)c1sc2nc3c(cc2c1N)C(=O)CCC3,growth at 100 µM,BT-549,11%
same,growth at 1 µM,MDA-MB-468,-4%
same,growth at 1 µM,MDA-MB-435 [1],-53%
same,growth at 0.01 µM,NCI-H226,89%
same,growth at 0.1 µM,TK-10,97%
same,GI50,SR,406 nM
same,LC50,SR,> 100 µM
same,TGI,SR,> 100 µM
same,growth at 100 µM,RXF 393,-41%
same,growth at 0.01 µM,IGROV-1,108%
same,growth at 0.01 µM,KM12,100%
same,growth at 0.01 µM,SN12C [2],94%
same,GI50,OVCAR-3,367 nM
same,TGI,OVCAR-3,15.8 µM
same,CC50,OVCAR-3,> 100 µM
same,growth at 0.01 µM,SF-268 [3],103%
same,growth at 0.1 µM,SN12C [4],88%
same,growth at 1 µM,UO-31 [5],50%
same,GI50,SNB-75 [6],193 nM
same,LC50,SNB-75 [6],> 100 µM
same,TGI,SNB-75 [6],55.1 µM
same,GI50,NCI-H522 [7],502 nM
same,LC50,NCI-H522 [7],> 100 µM
same,TGI,NCI-H522 [7],> 100 µM
same,growth at 0.1 µM,MDA-MB-435 [8],29%
same,growth at 100 µM,NCI/ADR-RES,-6%
same,GI50,HCT-116,483 nM
same,LC50 (concentration killing 50% of cells),HCT-116,> 100 µM
same,TGI,HCT-116,> 100 µM
same,growth at 1 µM,HCT-15,30%
same,growth at 0.1 µM,786-0,89%
same,growth at 0.1 µM,SF-268 [9],93%
same,growth at 1 µM,SF-539,11%
same,growth at 100 µM,COLO 205,-72%
same,growth at 1 µM,NCI-H522 [10],34%
same,growth at 1 µM,HOP-62,33%
same,growth at 100 µM,SNB-75 [11],-19%
same,GI50,K562,203 nM
same,LC50 (concentration killing 50% of cells),K562,> 100 µM
same,TGI,K562,> 100 µM
same,growth at 0.01 µM,UO-31 [12],90%
same,growth at 1 µM,RPMI-8226,41%
same,GI50,SW-620,322 nM
same,LC50 (concentration killing 50% of cells),SW-620,> 100 µM
same,TGI,SW-620,> 100 µM
same,growth at 0.1 µM,SK-MEL-5,82%
Cc1ccc(NC(=O)c2sc3nc4c(cc3c2N)C(=O)CCC4)cc1C,growth at 100 µM,BT-549,42%
same,growth at 1 µM,MDA-MB-468,-9%
same,growth at 1 µM,MDA-MB-435 [1],-58%
same,growth at 0.01 µM,NCI-H226,90%
same,growth at 0.1 µM,TK-10,85%
same,GI50,SR,499 nM
same,LC50,SR,> 100 µM
same,TGI,SR,26.8 µM
same,growth at 100 µM,RXF 393,14%
same,growth at 0.01 µM,IGROV-1,104%
same,growth at 0.01 µM,KM12,98%
same,growth at 0.01 µM,SN12C [2],94%
same,GI50,OVCAR-3,343 nM
same,TGI,OVCAR-3,1.4 µM
same,CC50,OVCAR-3,> 100 µM
same,growth at 0.01 µM,SF-268 [3],95%
same,growth at 0.1 µM,SN12C [4],96%
same,growth at 1 µM,UO-31 [5],42%
same,GI50,SNB-75 [6],183 nM
same,LC50,SNB-75 [6],> 100 µM
same,TGI,SNB-75 [6],> 100 µM
same,GI50,NCI-H522 [7],256 nM
same,LC50,NCI-H522 [7],> 100 µM
same,TGI,NCI-H522 [7],20 µM
same,growth at 0.1 µM,MDA-MB-435 [8],60%
same,growth at 100 µM,NCI/ADR-RES,4%
same,GI50,HCT-116,527 nM
same,LC50 (concentration killing 50% of cells),HCT-116,> 100 µM
same,TGI,HCT-116,> 100 µM
same,growth at 1 µM,HCT-15,32%
same,growth at 0.1 µM,786-0,88%
same,growth at 0.1 µM,SF-268 [9],94%
same,growth at 1 µM,SF-539,21%
same,growth at 100 µM,COLO 205,-56%
same,growth at 0.1 µM,U-251,92%
same,growth at 1 µM,NCI-H522 [10],1%
same,growth at 1 µM,HOP-62,40%
same,growth at 100 µM,SNB-75 [11],10%
same,GI50,K562,468 nM
same,LC50 (concentration killing 50% of cells),K562,> 100 µM
same,TGI,K562,35 µM
same,growth at 0.01 µM,UO-31 [12],81%
same,growth at 1 µM,RPMI-8226,57%
same,GI50,SW-620,400 nM
same,LC50 (concentration killing 50% of cells),SW-620,> 100 µM
same,TGI,SW-620,> 100 µM
same,growth at 0.1 µM,SK-MEL-5,90%

# Source: ChEMBL document CHEMBL4715736, “Identification of anticancer agents based on the thieno[2,3-b]pyridine and 1H-pyrazole molecular scaffolds” (2016)
